Laboratory results from ChEMBL document CHEMBL5058577, “EUbOPEN Chemogenomics Library 2 (Multiplex)” (2022).

System: U2OS
Test: Multiplex assay against U2OS
Type: toxicity, cell-based
Conditions: human
Outline: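 Live cells were stained at seeding with Hoechst33342, BioTracker Green Microtubule Cytoskeleton Dye, MitoTracker Red and Annexin V Alexa Fluor 680, then imaged on a CQ1 microscope at 37°C and 5% CO2 after compound addition. CellPathfinder machine-learning gating split cells into Hoechst high-intensity objects or normal cells. Normal cells were split into healthy, pyknosed or fragmented nuclei, and pyknosed cells into mitotic or apoptotic. Tubulin, mitochondrial-mass and membrane-permeability phenotypes are per cents of healthy-nucleus cells.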

[1] = 12 h, 1 µM, compound concentration 1 uM, replicate 1
[2] = 12 h, 1 µM, compound concentration 1 uM, replicate 2
[3] = 12 h, 10 µM, compound concentration 10 uM, replicate 1
[4] = 12 h, 10 µM, compound concentration 10 uM, replicate 2
[5] = 24 h, 1 µM, compound concentration 1 uM, replicate 1
[6] = 24 h, 1 µM, compound concentration 1 uM, replicate 2
[7] = 24 h, 10 µM, compound concentration 10 uM, replicate 1
[8] = 24 h, 10 µM, compound concentration 10 uM, replicate 2
[9] = 48 h, 1 µM, compound concentration 1 uM, replicate 1
[10] = 48 h, 1 µM, compound concentration 1 uM, replicate 2
[11] = 48 h, 10 µM, compound concentration 10 uM, replicate 1
[12] = 48 h, 10 µM, compound concentration 10 uM, replicate 2

## O=C1[C@H](Cc2ccc(O)cc2)N2C(=O)CCN(C(=O)NCc3ccccc3)[C@H]2CN1Cc1cccc2ccccc12
[1]
  Population Apoptotic (%): 91%
  Population Fragmented Nuclei (%): 13%
  Population Healthy Nuclei (%): 74%
  Population Hoechst High Intensity Objects (%): 4%
  Population Membrane Permeable-Phenotype (%): 4%
  Population Mitochondria Different-Phenotype (%): 1%
  Population Mitotic Cells (%): 8%
  Population Normal (%): 96%
  Population Pyknosed Nuclei (%): 12%
  Population Tubulin-Different-Phenotype (%): 1%
  Total Cell Count: 200
[2]
  Population Apoptotic (%): 84%
  Population Fragmented Nuclei (%): 21%
  Population Healthy Nuclei (%): 66%
  Population Hoechst High Intensity Objects (%): 0%
  Population Membrane Permeable-Phenotype (%): 5%
  Population Mitochondria Different-Phenotype (%): 8%
  Population Mitotic Cells (%): 15%
  Population Normal (%): 99%
  Population Pyknosed Nuclei (%): 11%
  Population Tubulin-Different-Phenotype (%): 4%
  Total Cell Count: 113
[3]
  Population Apoptotic (%): 60%
  Population Fragmented Nuclei (%): 32%
  Population Healthy Nuclei (%): 50%
  Population Hoechst High Intensity Objects (%): 3%
  Population Membrane Permeable-Phenotype (%): 55%
  Population Mitochondria Different-Phenotype (%): 35%
  Population Mitotic Cells (%): 40%
  Population Normal (%): 96%
  Population Pyknosed Nuclei (%): 17%
  Population Tubulin-Different-Phenotype (%): 55%
  Total Cell Count: 207
[4]
  Population Apoptotic (%): 72%
  Population Fragmented Nuclei (%): 19%
  Population Healthy Nuclei (%): 67%
  Population Hoechst High Intensity Objects (%): 6%
  Population Membrane Permeable-Phenotype (%): 38%
  Population Mitochondria Different-Phenotype (%): 47%
  Population Mitotic Cells (%): 27%
  Population Normal (%): 93%
  Population Pyknosed Nuclei (%): 13%
  Population Tubulin-Different-Phenotype (%): 43%
  Total Cell Count: 88
[5]
  Population Apoptotic (%): 80%
  Population Fragmented Nuclei (%): 13%
  Population Healthy Nuclei (%): 73%
  Population Hoechst High Intensity Objects (%): 2%
  Population Membrane Permeable-Phenotype (%): 4%
  Population Mitochondria Different-Phenotype (%): 1%
  Population Mitotic Cells (%): 19%
  Population Normal (%): 97%
  Population Pyknosed Nuclei (%): 13%
  Population Tubulin-Different-Phenotype (%): 2%
  Total Cell Count: 242
[6]
  Population Apoptotic (%): 88%
  Population Fragmented Nuclei (%): 14%
  Population Healthy Nuclei (%): 71%
  Population Hoechst High Intensity Objects (%): 1%
  Population Membrane Permeable-Phenotype (%): 7%
  Population Mitochondria Different-Phenotype (%): 5%
  Population Mitotic Cells (%): 11%
  Population Normal (%): 98%
  Population Pyknosed Nuclei (%): 14%
  Population Tubulin-Different-Phenotype (%): 4%
  Total Cell Count: 127
[7]
  Population Apoptotic (%): 65%
  Population Fragmented Nuclei (%): 34%
  Population Healthy Nuclei (%): 42%
  Population Hoechst High Intensity Objects (%): 3%
  Population Membrane Permeable-Phenotype (%): 25%
  Population Mitochondria Different-Phenotype (%): 23%
  Population Mitotic Cells (%): 34%
  Population Normal (%): 96%
  Population Pyknosed Nuclei (%): 22%
  Population Tubulin-Different-Phenotype (%): 25%
  Total Cell Count: 214
[8]
  Population Apoptotic (%): 85%
  Population Fragmented Nuclei (%): 29%
  Population Healthy Nuclei (%): 54%
  Population Hoechst High Intensity Objects (%): 5%
  Population Membrane Permeable-Phenotype (%): 36%
  Population Mitochondria Different-Phenotype (%): 38%
  Population Mitotic Cells (%): 14%
  Population Normal (%): 94%
  Population Pyknosed Nuclei (%): 16%
  Population Tubulin-Different-Phenotype (%): 42%
  Total Cell Count: 91
[9]
  Population Apoptotic (%): 81%
  Population Fragmented Nuclei (%): 15%
  Population Healthy Nuclei (%): 73%
  Population Hoechst High Intensity Objects (%): 3%
  Population Membrane Permeable-Phenotype (%): 2%
  Population Mitochondria Different-Phenotype (%): 2%
  Population Mitotic Cells (%): 18%
  Population Normal (%): 96%
  Population Pyknosed Nuclei (%): 11%
  Population Tubulin-Different-Phenotype (%): 3%
  Total Cell Count: 326
[10]
  Population Apoptotic (%): 95%
  Population Fragmented Nuclei (%): 16%
  Population Healthy Nuclei (%): 67%
  Population Hoechst High Intensity Objects (%): 5%
  Population Membrane Permeable-Phenotype (%): 3%
  Population Mitochondria Different-Phenotype (%): 0%
  Population Mitotic Cells (%): 4%
  Population Normal (%): 94%
  Population Pyknosed Nuclei (%): 15%
  Population Tubulin-Different-Phenotype (%): 5%
  Total Cell Count: 168
[11]
  Population Apoptotic (%): 82%
  Population Fragmented Nuclei (%): 37%
  Population Healthy Nuclei (%): 43%
  Population Hoechst High Intensity Objects (%): 5%
  Population Membrane Permeable-Phenotype (%): 28%
  Population Mitochondria Different-Phenotype (%): 16%
  Population Mitotic Cells (%): 17%
  Population Normal (%): 94%
  Population Pyknosed Nuclei (%): 19%
  Population Tubulin-Different-Phenotype (%): 19%
  Total Cell Count: 252
[12]
  Population Apoptotic (%): 81%
  Population Fragmented Nuclei (%): 33%
  Population Healthy Nuclei (%): 46%
  Population Hoechst High Intensity Objects (%): 4%
  Population Membrane Permeable-Phenotype (%): 22%
  Population Mitochondria Different-Phenotype (%): 20%
  Population Mitotic Cells (%): 18%
  Population Normal (%): 95%
  Population Pyknosed Nuclei (%): 20%
  Population Tubulin-Different-Phenotype (%): 18%
  Total Cell Count: 111
